Compound activity (PubChem)
The entries come from a sample that favours hits as a whole.
Lmaj promast: inhibitors of Leishmania major promastigote growth. 200,000 tested, 9% active. Leishmania major promastigotes, resazurin fluorescence viability. inhibition, % at 10 µM; in the data active means inhibition above about 50%;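 further: promastigotes grown with compound for 44 hours at 28 °C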
T cruzi inh: T. cruzi replication inhibition. T. cruzi beta-gal in NIH3T3, luminescence, 90 h. inhibition, % (test concentration not listed). 300,000 tested, 1.4% active. AID 1885;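 active means mean inhibition across valid replicates above about 55%, limit read from the data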;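 further: signal also drops with host cell toxicity which is not excluded here; higher percent means less beta-gal luminescence so fewer parasites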
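System: mouse NIH/3T3 fibroblasts infected with β-gal-expressing T. cruzi Tulahuen C4 / Input: NIH/3T3 cells, 5,000 per well / Buffer or medium: Low-serum DMEM with 2% FBS / Probe or stimulus: 5000 reporter trypomastigotes per well / Schedule: ≥90 h infection period, 3 h prior cell attachment / Measured by: GalScreen luminescence, 60 min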
CHOP UPR activ: activators of apoptotic arm of unfolded protein response (CHOP); CHO-CHOP luciferase reporter, UPR activation, luminescence; percent of tunicamycin response over DMSO baseline; activation, % at 10 µM; 330,000 tested, 0.34% active;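 active means at 10 µM dose, activation of 40% or more, normalized to positive control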
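Assay system: CHO cells with stable CHOP pathway luciferase reporter; Buffer or medium: F12 plus 10% serum; Times: 16-18 h cell attachment, then 6 h compound exposure, 37 °C; Signal: luciferase luminescence; Read-out basis: percent activation relative to tunicamycin control; Control set: tunicamycin high control, DMSO low control.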
CHOP inhibitor: blocks CHOP induction under ER stress | CHO-K1 CHOP-promoter luciferase, tunicamycin-induced, 15-18 h | inhibition, % at 10 µM | 220,000 tested, 3.8% active | AID 2732;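 active means compounds that reduced the stress-induced luciferase reporter signal by more than about 70% of percent inhibition, limit read from the data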
UPR XBP1 act: activators of adaptive arm of unfolded protein response (XBP1); 330,000 tested, 0.33% active; activation, % at 20 µM; CHO-XBP1 luciferase reporter, IRE1-XBP1 UPR activation, luminescence; percent of tunicamycin response, DMSO as zero;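 active means versus positive control, 20 µM dose yields 30% or more activation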
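Assay system: IRE1-XBP1 luciferase reporter CHO line. Input: 1000 cells/well. Buffer or medium: F12 with 10% serum. Doses: 20 µM, 1% DMSO. Times: overnight seeding at 37 °C, 6 h compound treatment at 37 °C. Technique: Steady-Glo luciferase glow luminescence, 10 min after reagent addition.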
Dynein transport: blocks dynein driven cargo transport along microtubules; 3617.4 mouse cells, GR-EGFP nuclear translocation imaging; test concentration mostly 20 µM; stimulated with dexamethasone, 1 µM; hits give low values; z-score, hits read low; 220,000 tested, 0.47% active;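 active means plate z-score of nuclear minus cytoplasmic receptor signal below a set negative limit, without overly bright fluorescence or cell loss, cut at about -3.5 in these data, passing the limit was not always enough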;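 further: z-score of nuclear minus cytoplasmic ring GR-EGFP intensity difference per well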
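Also added – dexamethasone, 1.0 µM final · Buffer or medium – tet-free, stripped-serum medium · Schedule – induction 48 h, compound 1 h, agonist 30 min · Detection – formaldehyde fixation, Hoechst nuclear stain, 10x automated fluorescence imaging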
Each line names hits and unclear results; the compound was inactive in the other large screens.

CSc1cccc(NC(=S)N(Cc2ccc(C)cc2)Cc2ccccn2)c1	Lmaj promast 97.4, T cruzi inh 55.3
O=C(NC(=C(Cl)Cl)S(=O)(=O)c1ccc(Cl)cc1)c1ccccc1	none (no result: Lmaj promast)
Cc1cc(C)c2c(N)c(C(=O)Nc3ccc(C)c(C)c3)sc2n1	none (no result: Lmaj promast, CHOP inhibitor, Dynein transport)
O=C(Nc1cccc(Cl)c1Cl)c1ccc(-c2ccccc2)cc1	none
O=C(c1cccc([N+](=O)[O-])c1)N1CCN(c2cccc(Cl)c2)CC1	none
CCOc1ncccc1C(=O)OCC(=O)c1c(N)n(C)c(=O)n(C)c1=O	CHOP inhibitor 86
C#CCNC(=O)C1=C[C@@H](C(C)(C)C)C[C@@H](OCc2ccc(CO)cc2)O1	Lmaj promast 98.3
CSC1CCCCC1(O)CSc1nc2c(cc1C#N)CCCC2 (configuration not stated)	CHOP inhibitor 85
O=C(Nc1cccc(Cl)c1)c1cc(S(=O)(=O)N2CCOCC2)cs1	none (no result: Lmaj promast, CHOP inhibitor, Dynein transport)
Cc1cc(C)cc(OCC(=O)N/N=C/c2ccc([N+](=O)[O-])o2)c1	Lmaj promast 96, T cruzi inh 60
Cc1ccc(S(=O)(=O)N2CCC(=O)N(C(COCc3cccc(Cl)c3)Cc3ccccc3)CC2)cc1 (configuration not stated)	none
CCOc1cc(/C=C2\C(=O)N(Cc3ccc(C)cc3)C(C)=C2C(=O)OC)ccc1O	none
Cc1cc2c(N=NC(=O)C3CC3c3ccccc3)c(O)[nH]c2cc1Br (configuration not stated)	CHOP inhibitor 71
CSc1nc(NCc2ccco2)c2ccccc2n1	Lmaj promast 69.9
CC1CN(CCc2ccccc2)c2nc3c(c(=O)n(CC(N)=O)c(=O)n3C)n2C1 (configuration not stated)	none (no result: Lmaj promast, CHOP inhibitor, Dynein transport)
COCCN(C(=S)Nc1cc(C)cc(C)c1)C(C)c1cccnc1 (configuration not stated)	Lmaj promast 95
COc1cccc(CNn2c(-c3cccc(C)c3)nc3ccccc3c2=O)c1O	Lmaj promast 53.9
CCOC(=O)C1=CN(CC)S(=O)(=O)NC1c1ccc(C(F)(F)F)cc1 (configuration not stated)	none (no result: Lmaj promast, T cruzi inh, CHOP inhibitor, Dynein transport)
CCOC(=O)c1c(NC(=O)COC(=O)c2ccccc2NC)sc(C(=O)N(C)C)c1C	T cruzi inh 59 (no result: Lmaj promast, CHOP inhibitor, Dynein transport)
c1ccc2sc(NC3=NCN(CCN4CCOCC4)CN3)nc2c1	Lmaj promast 84
CNCCCOc1ccc(C(C)(C)c2ccccc2)cc1	Lmaj promast 100 (no result: CHOP UPR activ, UPR XBP1 act)
NC(=O)c1sc(-c2ccsc2)cc1NS(=O)(=O)c1ccc(C(F)(F)F)cc1	none (no result: Lmaj promast)
COc1ccc(OCc2cc(C(=O)NC(C)c3csc(C)n3)no2)c(Cl)c1 (configuration not stated)	none (no result: Lmaj promast, CHOP inhibitor, Dynein transport)
O=C(Nc1ccc(Cl)c(Cl)c1)Nc1cc(S(=O)(=O)N2CCOCC2)ccc1N1CCCC1	Lmaj promast 69
CCC1CCC2(CC1)NC(=O)N(CC(=O)NCc1ccccc1Cl)C2=O (configuration not stated)	none (no result: Lmaj promast, T cruzi inh, CHOP inhibitor, Dynein transport)
C#C[C@]1(OC(C)=O)CCC2C3CCC4=CC(=O)CC[C@@H]4C3CC[C@@]21C (some centres not stated)	none (no result: Lmaj promast, CHOP inhibitor, Dynein transport)
CCOc1ccc(NS(=O)(=O)c2ccc3c(c2)CCN3C(=O)C2CCC2)cc1	CHOP inhibitor 82
CCCCCCCC/C=C\CCCCCCCC(=O)NCCc1ccc(O)c(O)c1	CHOP UPR activ 148.3 (no result: Lmaj promast, T cruzi inh, Dynein transport)
Nc1c(C(=O)O)sc2nc(-c3ccccc3)c3c(c12)CCCC3	none
CC(C)Cc1ccc(C(C)C(N)=NCCc2ccccc2)cc1 (configuration not stated)	none (no result: Lmaj promast, CHOP inhibitor, Dynein transport)
Cc1occc1C(=O)NNC(=S)NCc1ccccc1	none
Cc1ccc(S(=O)(=O)N2CN(Cc3ccco3)c3nc4ccccc4nc32)cc1	Lmaj promast 58
CSCCC(NC(=O)c1ccccc1)C(=O)N1CCN(C(c2ccccc2)c2ccccc2)CC1 (configuration not stated)	none (no result: Lmaj promast, CHOP inhibitor, Dynein transport)
CN(CCO)c1ccc(-c2nn(C)c(=O)c3ccccc23)cc1[N+](=O)[O-]	none (no result: Lmaj promast)
Cc1ccc(S(=O)(=O)N(C)C)cc1NC(=O)c1c(-c2c(F)cccc2Cl)noc1C	none (no result: Lmaj promast)
Cc1cnc(C(=O)Nc2nnc(SCc3c(Cl)cccc3Cl)s2)cn1	Lmaj promast 56
COc1ccc(C(=O)N/C(=C\c2ccc3c(c2)OCO3)C(=O)Nc2ccc(C(=O)O)cc2)cc1	none
Brc1ccccc1OCCNCc1ccccc1	none
Cc1ccc(NS(=O)(=O)c2c(C)[nH]c(C)c2C(=O)N2CCCCC2)cc1F	none (no result: Lmaj promast, CHOP inhibitor, Dynein transport)
C=CCOc1ccccc1/C=c1\sc2nc(=O)c(C)nn2c1=O	Lmaj promast 100.0
COCc1cc(C)nc(SCc2ccc(Br)cc2)c1C#N	none (no result: Lmaj promast, CHOP inhibitor, Dynein transport)
Cc1cc(C)c2c(N)c(C(=O)c3ccccc3)sc2n1	T cruzi inh 66 (no result: Lmaj promast)
CC(C)N(C)C1CCN(C(=O)Nc2ccc(Cl)c(Cl)c2)CC1	Lmaj promast 60
COc1ccc(/C=N/NC(=O)c2cc(C34CC5CC(CC(C5)C3)C4)[nH]n2)cc1OC	none
Cn1c(N)c(C(=O)COC(=O)C2(c3ccccc3F)CCCC2)c(=O)n(C)c1=O	Lmaj promast 79
CCSc1nc2sc3c(c2c(=O)[nH]1)CCc1ccccc1-3	CHOP inhibitor 84
CCOc1ccc(N(CC(=O)N2CCOCC2)S(=O)(=O)c2ccc(Cl)cc2)cc1	none (no result: Lmaj promast, CHOP inhibitor, Dynein transport)
COc1ccccc1NC(=S)N(Cc1ccc(C)cc1)Cc1ccccn1	Lmaj promast 91.3, T cruzi inh 54.6
Cc1cc(C)cc(NCc2cc(=O)oc3cc(-c4ccccc4)c(O)cc23)c1	CHOP inhibitor 103.1
Cc1ccc2[nH]c(=O)c(CN(CCCN(C)C)C(=O)Nc3ccc(Cl)cc3)cc2c1	Lmaj promast 90
CCOC(=O)c1c(NC(=O)C2c3ccccc3Oc3ccccc32)sc(C(C)=O)c1C	CHOP inhibitor 71
O=C(CN1C(=O)COc2ccc(Cl)cc21)NC1CC1	none (no result: Lmaj promast, CHOP inhibitor, Dynein transport)
O=C1SC(SCc2ccccc2Cl)=N/C1=C\c1ccc(C(=O)O)cc1	CHOP inhibitor 82
Cc1ccc(NC2=CC(=O)C(=O)c3ccccc32)c(C)c1	none (no result: Lmaj promast, T cruzi inh, CHOP inhibitor, Dynein transport)
COc1ccc(-c2cc(-c3ccc(F)cc3)nc(N3CCN(C)CC3)n2)cc1	CHOP inhibitor 86.7
CCc1ccc(-n2nnnc2SCC(=O)Nc2ccc(NC(C)=O)cc2)cc1	T cruzi inh 55 (no result: Lmaj promast, CHOP inhibitor, Dynein transport)
